Reference: ChEMBL document CHEMBL4219021, “Discovery of a Small-Molecule Degrader of Bromodomain and Extra-Terminal (BET) Proteins with Picomolar Cellular Potencies and Capable of Achieving Tumor Regression” (J Med Chem, 2018)
Activity calls are given as the source filed them. No cut-off for these calls is given here.

Tests used:
[1] = target: T1, Protein cereblon/Bromodomain-containing protein 4/Cullin-4A (Homo sapiens) (UniProt O60885+Q96SW2+Q13619); assay: Induction of cereblon/cullin 4A-mediated BRD4 degradation in human RS4:11 cells at 1 nM after 3 hrs in presence of proteosome inhibitor MG-132 by Western blot method; type: cell-based
[2] = target: T2, Protein cereblon/Bromodomain-containing protein 2/Cullin-4A (Homo sapiens) (UniProt P25440+Q96SW2+Q13619); assay: Induction of cereblon/cullin 4A-mediated BRD2 degradation in human RS4:11 cells at 1 nM after 3 hrs in presence of cereblon inhibitor lenalidomide by Western blot method; type: cell-based
T2 sequence (P25440 whole entry, looked up): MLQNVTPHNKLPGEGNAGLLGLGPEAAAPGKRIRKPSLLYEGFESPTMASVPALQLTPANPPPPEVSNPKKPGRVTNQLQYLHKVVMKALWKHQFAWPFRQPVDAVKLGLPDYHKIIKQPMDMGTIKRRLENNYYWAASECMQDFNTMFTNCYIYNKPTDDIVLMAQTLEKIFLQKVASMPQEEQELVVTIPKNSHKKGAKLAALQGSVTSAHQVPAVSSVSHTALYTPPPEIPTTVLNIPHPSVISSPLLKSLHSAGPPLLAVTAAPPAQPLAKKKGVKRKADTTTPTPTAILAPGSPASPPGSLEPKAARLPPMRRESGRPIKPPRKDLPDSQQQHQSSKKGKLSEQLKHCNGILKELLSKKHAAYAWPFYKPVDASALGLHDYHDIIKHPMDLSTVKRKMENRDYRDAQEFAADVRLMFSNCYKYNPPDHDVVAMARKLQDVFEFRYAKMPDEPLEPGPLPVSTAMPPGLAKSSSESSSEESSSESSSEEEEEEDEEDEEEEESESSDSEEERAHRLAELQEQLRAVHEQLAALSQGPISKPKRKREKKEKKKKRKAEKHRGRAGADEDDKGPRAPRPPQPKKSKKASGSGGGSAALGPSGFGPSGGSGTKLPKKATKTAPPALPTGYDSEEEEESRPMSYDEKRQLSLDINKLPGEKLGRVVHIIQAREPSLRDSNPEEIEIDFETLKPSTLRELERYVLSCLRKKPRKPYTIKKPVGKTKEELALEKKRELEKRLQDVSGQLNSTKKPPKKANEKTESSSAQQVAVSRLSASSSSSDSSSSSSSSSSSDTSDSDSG
T2 sequence (Q13619 whole entry, looked up): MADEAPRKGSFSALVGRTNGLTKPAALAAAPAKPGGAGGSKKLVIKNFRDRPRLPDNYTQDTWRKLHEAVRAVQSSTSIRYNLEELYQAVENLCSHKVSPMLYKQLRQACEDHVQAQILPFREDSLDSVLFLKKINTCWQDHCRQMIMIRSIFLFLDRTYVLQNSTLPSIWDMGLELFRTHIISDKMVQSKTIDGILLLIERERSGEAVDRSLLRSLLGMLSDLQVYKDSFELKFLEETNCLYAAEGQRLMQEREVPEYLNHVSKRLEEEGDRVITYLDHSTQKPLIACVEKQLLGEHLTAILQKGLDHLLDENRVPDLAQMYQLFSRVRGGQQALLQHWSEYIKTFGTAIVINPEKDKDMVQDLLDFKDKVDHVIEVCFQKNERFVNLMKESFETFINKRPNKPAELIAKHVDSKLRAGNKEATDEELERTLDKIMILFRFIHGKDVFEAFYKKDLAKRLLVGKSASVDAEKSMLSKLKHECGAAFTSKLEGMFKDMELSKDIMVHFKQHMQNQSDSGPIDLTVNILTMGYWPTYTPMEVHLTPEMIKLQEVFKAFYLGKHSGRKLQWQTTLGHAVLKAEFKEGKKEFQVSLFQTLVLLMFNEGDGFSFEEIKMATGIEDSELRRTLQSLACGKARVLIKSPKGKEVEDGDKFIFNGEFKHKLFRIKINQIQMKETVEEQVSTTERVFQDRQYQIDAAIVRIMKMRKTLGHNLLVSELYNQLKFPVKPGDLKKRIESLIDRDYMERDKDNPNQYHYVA
T2 sequence (Q96SW2 whole entry, looked up): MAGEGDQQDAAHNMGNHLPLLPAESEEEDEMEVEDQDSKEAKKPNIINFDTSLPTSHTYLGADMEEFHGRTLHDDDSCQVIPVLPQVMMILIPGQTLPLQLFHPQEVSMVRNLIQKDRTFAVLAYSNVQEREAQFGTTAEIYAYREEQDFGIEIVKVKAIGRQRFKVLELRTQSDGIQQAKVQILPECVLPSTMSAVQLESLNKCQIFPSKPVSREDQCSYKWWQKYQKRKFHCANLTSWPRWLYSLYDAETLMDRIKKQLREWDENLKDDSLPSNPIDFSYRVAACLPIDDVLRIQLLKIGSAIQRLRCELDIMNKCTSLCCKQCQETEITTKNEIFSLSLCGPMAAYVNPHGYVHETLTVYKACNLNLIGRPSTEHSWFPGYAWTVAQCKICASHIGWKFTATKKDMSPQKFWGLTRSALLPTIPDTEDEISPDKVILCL

[3] = organism: Homo sapiens; assay: Induction of cereblon/cullin 4A-mediated BET degradation in human RS4:11 cells assessed as downregulation of c-myc protein level at 0.1 nM after 24 hrs by Western blot method; type: cell-based
Method in brief: (§1)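 RS4;11 cells (2 × 10⁶/well) treated for 24 h at the indicated concentrations. Lysed in RIPA with protease inhibitors and immunoblotted for BRD2, BRD3, BRD4, c-Myc and PARP, with GAPDH as loading control.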

[4] = target: T3, Protein cereblon/Bromodomain-containing protein 3/Cullin-4A (Homo sapiens) (UniProt Q15059+Q96SW2+Q13619); assay: Induction of cereblon/cullin 4A-mediated BRD3 degradation in human RS4:11 cells at 1 nM after 3 hrs in presence of cereblon inhibitor lenalidomide by Western blot method; type: cell-based
T3 sequence (Q13619 whole entry, looked up): as the sequence (Q13619 whole entry, looked up) above
T3 sequence (Q15059 whole entry, looked up): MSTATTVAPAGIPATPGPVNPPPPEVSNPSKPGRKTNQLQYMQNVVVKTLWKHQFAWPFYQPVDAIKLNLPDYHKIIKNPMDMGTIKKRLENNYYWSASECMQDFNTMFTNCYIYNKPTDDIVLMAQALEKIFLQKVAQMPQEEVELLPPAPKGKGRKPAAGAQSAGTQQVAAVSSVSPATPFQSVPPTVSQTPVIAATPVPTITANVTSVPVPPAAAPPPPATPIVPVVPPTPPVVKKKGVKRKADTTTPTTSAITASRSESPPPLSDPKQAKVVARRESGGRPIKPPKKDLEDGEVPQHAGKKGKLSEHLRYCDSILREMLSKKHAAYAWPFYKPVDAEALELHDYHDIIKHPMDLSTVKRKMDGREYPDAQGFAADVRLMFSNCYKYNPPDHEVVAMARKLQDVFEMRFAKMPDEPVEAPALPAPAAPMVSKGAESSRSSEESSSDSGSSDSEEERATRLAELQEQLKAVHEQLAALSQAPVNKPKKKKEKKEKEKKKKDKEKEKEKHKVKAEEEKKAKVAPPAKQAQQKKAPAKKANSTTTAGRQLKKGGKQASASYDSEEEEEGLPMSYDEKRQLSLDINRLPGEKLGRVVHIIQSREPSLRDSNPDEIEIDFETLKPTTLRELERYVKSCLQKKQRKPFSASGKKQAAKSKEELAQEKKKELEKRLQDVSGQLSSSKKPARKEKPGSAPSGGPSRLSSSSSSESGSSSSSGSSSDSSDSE
T3 sequence (Q96SW2 whole entry, looked up): as the sequence (Q96SW2 whole entry, looked up) above

[5] = target: T1, Protein cereblon/Bromodomain-containing protein 4/Cullin-4A (Homo sapiens); assay: Induction of cereblon/cullin 4A-mediated BRD4 degradation in human RS4:11 cells at 1 nM after 3 hrs in presence of BET inhibitor 4-((3-Cyclopropyl-1-ethyl-1H-pyrazol-5-yl)amino)-7-(3,5-dimethylisoxazol-4-yl)-6-methoxy-N-methyl-9H-pyrimido[4,5-b]-indole-2-carboxamide by Western blot method; type: cell-based
[6] = target: T2, Protein cereblon/Bromodomain-containing protein 2/Cullin-4A (Homo sapiens); assay: Induction of cereblon/cullin 4A-mediated BRD2 degradation in human RS4:11 cells at 0.1 nM after 24 hrs by Western blot method; type: cell-based; method in brief: as §1
[7] = target: T3, Protein cereblon/Bromodomain-containing protein 3/Cullin-4A (Homo sapiens); assay: Induction of cereblon/cullin 4A-mediated BRD3 degradation in human RS4:11 cells after 3 hrs by Western blot method; type: cell-based
Method in brief: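 RS4;11 cells (2 × 10⁶/well) treated for 3 h at the indicated concentrations. Lysed in RIPA with protease inhibitors and immunoblotted for BRD2, BRD3 and BRD4 with specific antibodies.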

[8] = test system: RS4-11; assay: Induction of cell cycle arrest in human RS4:11 cells after 24 hrs by propidium iodide staining based flow cytometry; type: functional
Method in brief: (§2)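 RS4;11 or MOLM-13 cells treated with compound for 24 h, then analyzed by flow cytometry. Cell cycle read by propidium iodide staining and apoptosis by annexin V/propidium iodide staining.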

[9] = test system: RS4-11; assay: Induction of apoptosis in human RS4:11 cells at 3 to 10 nM after 24 hrs by Annexin-V/propidium iodide staining based flow cytometry; type: functional, cell-based; method in brief: as §2
[10] = test system: Mus musculus; assay: Increase in caspase-3 cleavage in tumor of SCID mouse xenografted with human RS4:11 cells at 5 mg/kg administered as single dose measured up to 6 hrs by Western blot method; type: functional, organism-based
Method in brief: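 SCID mice bearing subcutaneous RS4;11 tumors received a single 5 mg/kg iv dose. Sacrificed at 1, 3, 6 and 24 h, with vehicle controls at 6 h, two mice per time point. Tumors ground in liquid nitrogen and lysed in CHAPS buffer, then immunoblotted for BRD2/3/4, c-Myc, PARP/cleaved PARP and caspase-3/cleaved caspase-3. Actin served as loading control.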

[11] = Drug metabolism in mouse liver microsomes assessed as metabolite m2 formation at 10 uM after 20 to 40 mins in presence of beta-NADPH […]; type: ADME, microsome
[12] = Drug metabolism in mouse liver microsomes assessed as N-butyl-4-(3-cyclopropyl-1-ethyl-1H-pyrazol-5-ylamino)-7-(3,5-dimethylisoxazol-4-yl)-6-methoxy-9H-pyrimido[4,5-b]indole-2-carboxamide formation at 10 uM after 20 to 40 mins in presence of beta-NADPH […]; type: ADME, microsome

For `CCn1nc(C2CC2)cc1Nc1nc(C(=O)NCCCCCc2cccc3c2CN(C2CCC(=O)NC2=O)C3=O)nc2[nH]c3cc(-c4c(C)noc4C)c(OC)cc3c12` (configuration not stated), the Activity [1] was “inactive”, the Activity [2] was “inactive” and the Activity [3] was “Active”. The Activity [4] was “inactive”, the Activity [5] was “inactive” and the Activity [6] was “Active”. The Activity [7] was “Dose-dependent effect”, the Activity [8] was “Dose-dependent effect” and the Activity [9] was “Active”. The Activity [10] was “Active”, the Drug metabolism [11] was “Metabolite_Detected” and the Drug metabolism [12] was “Metabolite_Detected”.
